The values that follow come from article PMC7856040 (ChemMedChem, 2020).

For experiment [1], the system named is first instar (Liverpool, LVP) Ae. aegypti. Description: larvae toxicity screen, small molecules added to the rearing water. In kind it is in vivo. The settings on record: for mortality at 48 h compared to VU854: 100 μM, first instar LVP larvae, one-way ANOVA, Dunnett's test; for mortality at 100 µM: Aedes aegypti, 48 h, read-out: mortality at 48 h.
Another experiment has as its target AeKir (Aedes aegypti, UniProt L0EQS9). Description: fluorescence-based in vitro thallium. In kind it is cell-based. The settings on record: HEK293. In outline: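 Fluorescence thallium-flux read-out in HEK293 cells expressing AeKir under tetracycline induction. Signals normalized to baseline Tl+ flux in the same line left uninduced by tetracycline. IC50 is the mean ± SEM of at least three independent experiments. Percent inhibition is taken at the highest concentration tested.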

For experiment [2], the system named is first instar (LVP or PR) Ae. aegypti. In words: larval toxicity concentration response curve. It is filed as in vivo.

What is called mortality is the share of the test organisms that died. A word on the inhibition: it is the change of the read-out against control, counted positive when it falls. Turning to `Cc1nc(CNc2cc(N3CCN(S(=O)(=O)c4ccc(F)cc4)CC3)ccc2[N+](=O)[O-])no1` [Compound 9q, 5-(4-((4-fluorophenyl)sulfonyl)piperazin-1-yl)-N-((5-methyl-1,2,4-oxadiazol-3-yl)methyl)-2-nitroaniline], the “mortality at 48 h compared to VU854” value in experiment [1] was “similarly efficacious as VU854”. For the same molecule, the inhibition at 30000 µM on AeKir is 109%. Consider `CC(Nc1cc(N2CCN(S(=O)(=O)c3ccc(F)cc3)CC2)ccc1[N+](=O)[O-])c1nccs1` (stereo not shown) [Compound 9i, 5-(4-((4-fluorophenyl)sulfonyl)piperazin-1-yl)-2-nitro-N-(1-(thiazol-2-yl)ethyl)aniline], for which the inhibition at 30000 µM at AeKir came out at 107%. For the molecule `O=[N+]([O-])c1ccc(N2CCN(S(=O)(=O)c3ccc(F)cc3)CC2)cc1NCc1nccs1` [Compound 9h, 5-(4-((4-fluorophenyl)sulfonyl)piperazin-1-yl)-2-nitro-N-(thiazol-2-ylmethyl)aniline], the inhibition at 30000 µM at AeKir worked out at 97%. For `Cc1ncc(CNc2cc(N3CCN(S(=O)(=O)c4ccc(F)cc4)CC3)ccc2[N+](=O)[O-])o1` [Compound 9o, 5-(4-((4-fluorophenyl)sulfonyl)piperazin-1-yl)-N-((2-methyloxazol-5-yl)methyl)-2-nitroaniline], the inhibition at 30000 µM at AeKir was found to be 106%. Take `Cc1ncc(CNc2cc(N3CCN(S(=O)(=O)c4ccc(F)cc4)CC3)ccc2[N+](=O)[O-])s1` [Compound 9j, 5-(4-((4-fluorophenyl)sulfonyl)piperazin-1-yl)-N-((2-methylthiazol-5-yl)methyl)-2-nitroaniline]: at AeKir, the inhibition at 30000 µM was found to be 111%. On to `O=[N+]([O-])c1ccc(N2CCN(S(=O)(=O)c3ccc(F)cc3)CC2)cc1NCc1ccon1` [Compound 9r, 5-(4-((4-fluorophenyl)sulfonyl)piperazin-1-yl)-N-(isoxazol-3-ylmethyl)-2-nitroaniline], for which, at AeKir, the inhibition at 30000 µM was found to be 99%. In the case of `O=[N+]([O-])c1ccc(N2CCN(S(=O)(=O)c3ccc(F)cc3)CC2)cc1NCc1cc2ccccc2o1` [Compound 9t, N-(benzofuran-2-ylmethyl)-5-(4-((4-fluorophenyl)sulfonyl)piperazin-1-yl)-2-nitroaniline], the inhibition at 30000 µM against AeKir came to 10%. Turning to `O=[N+]([O-])c1ccc(N2CCN(S(=O)(=O)c3ccc(F)cc3)CC2)cc1NCc1nc2ccccc2o1` [Compound 9u, N-(benzo[d]oxazol-2-ylmethyl)-5-(4-((4-fluorophenyl)sulfonyl)piperazin-1-yl)-2-nitroaniline], the inhibition at 30000 µM at AeKir turned out to be 29%. `Cc1cc(CNc2cc(N3CCN(S(=O)(=O)c4ccc(F)cc4)CC3)ccc2[N+](=O)[O-])no1` [Compound 9f, 5-(4-((4-fluorophenyl)sulfonyl)piperazin-1-yl)-N-((5-methylisoxazol-3-yl)methyl)-2-nitroaniline]: the inhibition at 30000 µM against AeKir came to 109%. As for `O=[N+]([O-])c1ccc(N2CCN(S(=O)(=O)c3ccc(F)cc3)CC2)cc1F` [Compound 8, 1-(3-fluoro-4-nitrophenyl)-4-((4-fluorophenyl)sulfonyl)piperazine], in experiment [1], the “mortality at 48 h compared to VU854” value was “significantly greater mortality” and the mortality at 100 µM worked out at 100%. Besides, at AeKir, the inhibition at 30000 µM came out at 100%. For the same molecule, the “times more potent against the LVP strain (versus PR)” value in experiment [2] (CRC, 48 h) is reported as ~ 2 times. Turning to `CC(Nc1cc(N2CCN(S(=O)(=O)c3ccc(F)cc3)CC2)ccc1[N+](=O)[O-])c1ncco1` (stereo not shown) [Compound 9l, 5-(4-((4-fluorophenyl)sulfonyl)piperazin-1-yl)-2-nitro-N-(1-(oxazol-2-yl)ethyl)aniline], the inhibition at 30000 µM against AeKir amounted to 109%.

Regarding `O=[N+]([O-])c1ccc(N2CCN(S(=O)(=O)c3ccc(F)cc3)CC2)cc1NCc1cnco1` [Compound 9m, 5-(4-((4-fluorophenyl)sulfonyl)piperazin-1-yl)-2-nitro-N-(oxazol-5-ylmethyl)aniline], the inhibition at 30000 µM on AeKir worked out at 99%. With `Cc1nnc(CNc2cc(N3CCN(S(=O)(=O)c4ccc(F)cc4)CC3)ccc2[N+](=O)[O-])o1` [Compound 9g, 5-(4-((4-fluorophenyl)sulfonyl)piperazin-1-yl)-N-((5-methyl-1,3,4-oxadiazol-2-yl)methyl)-2-nitroaniline], the inhibition at 30000 µM against AeKir amounted to 110%.

Consider `O=[N+]([O-])c1ccc(N2CCN(S(=O)(=O)c3ccc(F)cc3)CC2)cc1NCc1ncco1` [Compound 9k, 5-(4-((4-fluorophenyl)sulfonyl)piperazin-1-yl)-2-nitro-N-(oxazol-2-ylmethyl)aniline], for which the inhibition at 30000 µM on AeKir was determined as 98%. In the case of `Cc1cnc(CNc2cc(N3CCN(S(=O)(=O)c4ccc(F)cc4)CC3)ccc2[N+](=O)[O-])o1` [Compound 9n, 5-(4-((4-fluorophenyl)sulfonyl)piperazin-1-yl)-N-((5-methyloxazol-2-yl)methyl)-2-nitroaniline], the “mortality at 48 h compared to VU854” value in experiment [1] is “similarly efficacious as VU854”. The inhibition at 30000 µM against AeKir was determined as 100%. As for `Cc1nnc(CNc2cc(N3CCN(S(=O)(=O)c4ccc(F)cc4)CC3)ccc2[N+](=O)[O-])s1` [Compound 9s, 5-(4-((4-fluorophenyl)sulfonyl)piperazin-1-yl)-N-((5-methyl-1,3,4-thiadiazol-2-yl)methyl)-2-nitroaniline], the “mortality at 48 h compared to VU854” value in experiment [1] is on record as “similarly efficacious as VU854”. In addition, on AeKir, the inhibition at 30000 µM was 61%.

Turning to `O=[N+]([O-])c1ccc(N2CCN(S(=O)(=O)c3ccc(F)cc3)CC2)cc1NCc1ncon1` [Compound 9p, N-((1,2,4-oxadiazol-3-yl)methyl)-5-(4-((4-fluorophenyl)sulfonyl)piperazin-1-yl)-2-nitroaniline], in experiment [1], the “mortality at 48 h compared to VU854” value was “significantly greater mortality” and the mortality at 100 µM amounted to 99%. The inhibition at 30000 µM at AeKir came to 109%. Further, the mortality at 100 µM in experiment [2] (Aedes aegypti, 48 h, read-out: maximal mortality within 48 h) is about 50%. Also, the “pathology observed in treated larvae” value in experiment [2] (contiguous trail of excrement from midgut beyond the rectum) was “constipation or excretory failure”. Consider `O=[N+]([O-])c1ccc(N2CCN(S(=O)(=O)c3ccc(F)cc3)CC2)cc1NCc1ccco1` [Compound 9a, 5-(4-((4-fluorophenyl)sulfonyl)piperazin-1-yl)-N-(furan-2-ylmethyl)-2-nitroaniline], for which the inhibition at 30000 µM against AeKir worked out at 96%.
